# ABCB6 inh MLPCN – ABCB6 transporter inhibitors, primary screen, K562-ABCB6 cells, flow cytometry, MLPCN library | K562-ABCB6 porphyrin accumulation, 1 h; stronger effect = lower value | fluorescence ratio to DMSO, % at 10 µM | 0.19% of 360,000 active | AID 602162, 2011;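 active = fluorescence ratio to DMSO below 75%, the collection mean minus 3 SD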;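 note: signal is porphyrin accumulated inside mitochondria; lower ratio means ABCB6 inhibition with less porphyrin fluorescence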
# Target sequence (Q9NP58 whole entry, looked up): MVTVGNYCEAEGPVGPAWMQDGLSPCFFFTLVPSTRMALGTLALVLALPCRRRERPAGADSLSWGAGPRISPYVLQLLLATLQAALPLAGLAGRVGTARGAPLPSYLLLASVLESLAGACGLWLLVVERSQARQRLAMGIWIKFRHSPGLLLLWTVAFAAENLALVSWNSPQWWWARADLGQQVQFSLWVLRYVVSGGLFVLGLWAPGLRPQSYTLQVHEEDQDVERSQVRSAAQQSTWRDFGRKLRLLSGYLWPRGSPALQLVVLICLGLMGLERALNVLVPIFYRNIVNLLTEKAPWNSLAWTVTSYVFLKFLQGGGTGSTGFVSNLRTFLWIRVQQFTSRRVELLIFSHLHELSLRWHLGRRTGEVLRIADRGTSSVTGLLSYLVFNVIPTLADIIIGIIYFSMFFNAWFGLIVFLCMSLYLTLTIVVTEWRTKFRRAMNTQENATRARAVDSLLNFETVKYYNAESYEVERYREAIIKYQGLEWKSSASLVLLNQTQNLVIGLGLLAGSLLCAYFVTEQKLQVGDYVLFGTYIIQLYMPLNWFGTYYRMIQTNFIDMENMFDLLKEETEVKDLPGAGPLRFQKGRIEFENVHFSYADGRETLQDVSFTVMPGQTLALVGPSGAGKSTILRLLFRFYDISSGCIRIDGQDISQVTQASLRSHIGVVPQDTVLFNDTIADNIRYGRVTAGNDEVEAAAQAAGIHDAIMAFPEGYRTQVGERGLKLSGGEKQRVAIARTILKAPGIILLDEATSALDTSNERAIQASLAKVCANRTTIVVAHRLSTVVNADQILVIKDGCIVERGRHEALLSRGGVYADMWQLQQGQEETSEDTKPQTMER
# Arr AP2 block – inhibitors of beta-arrestin/AP2 binding, primary screen, biochemical, GPCR trafficking, flow cytometry. FITC-arrestin peptide / GST-AP2 beads; AP2 beta2 appendage carries R879A mutation. inhibition, % at 10 µM. 0.31% of 340,000 active;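 active = inhibition above a set limit, near 3 SD of compounds lacking own fluorescence, cut at about 54% in these data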
#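 Material – GST-tagged AP2 beta2-adaptin appendage (R879A) on 4 µm glutathione beads · Probe or stimulus – fluorescein-tagged arrestin peptide at 50 nM final · Timing – 12 min plus 1 h, RT · Detection – bead flow cytometry, FITC channel · Read-out basis – inhibition as reduced fluorescein signal on beads, percent · Medium – PBS plus Tween 20 (0.05%) and BSA (0.1%)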
# iPSC survival up – enhancers of single-cell hiPSC survival, primary screen, ATPlite luminescence; 100% = ROCK inhibitor wells, 0% = DMSO; 0.044% of 360,000 active; AID 602274, 2012; survival enhancement, % at 20 µM; in the data active = survival enhancement above about 18%;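 note: cells exposed to compounds for 16 hours before the ATP read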
# PG9 Ab binder – binders of HIV-1 gp120 antibody PG9, primary screen, biochemical, TR-FRET | TR-FRET gp120-PG9 antibody binding | 0.43% of 360,000 active | inhibition, % at 6.7 µM | HIV-1 gp120 / PG9 antibody interaction; in the data active = inhibition above about 8.5%
# Arr-AP2 CP1 – inhibitors of arrestin peptide binding to AP2, confirmation, biochemical, cherry pick 1, flow cytometry beads. GST-AP2 beads, FITC arrestin peptide binding; GST-fused beta2-adaptin appendage, R879A mutant. inhibition, % at 10 µM. AID 504908, 2011. 2% of 1,300 active. shares compounds with Arr AP2 block;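 active = inhibition above a set limit, roughly 3 SD of non-fluorescent compound noise, cut at about 38% in these data; inactive = inhibition at or below that limit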;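 note: loss of bead fluorescence from 50 nM FITC arrestin peptide bound to appendage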
# GST-FITC bead – GST-fluorescein capture on glutathione beads, confirmation, artefact control for arrestin-AP2 inhibitor project, biochemical, cherry pick 1, flow cytometry; shares compounds with Arr AP2 block; GST-fluorescein binding to GSH beads, fluorescence, counter-screen; inhibition, % at 10 µM; 2% of 1,300 active;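 active = inhibition above 50%, about 3 SD of the inhibition seen with non-fluorescent compounds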;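 note: fluorescein maleimide labelled GST captured on 4 micron glutathione beads; higher means more loss of bead fluorescence from quenching or blocked binding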
# ABCB6 inh CP1 – ABCB6 transporter inhibitors, confirmation, K562-ABCB6 cells, flow cytometry, cherry pick 1 | shares compounds with ABCB6 inh MLPCN | K562-ABCB6 porphyrin accumulation, 1 h; stronger effect = lower value | ratio response (% of DMSO), % at 10 µM | AID 602430, 2012 | 700 tested, under 10 active;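 active = repeat-averaged ratio response below 75% of DMSO, the collection mean minus 3 SD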;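 note: median porphyrin fluorescence at 575 nm with 488 nm excitation from mitochondria; lower ratio means less porphyrin signal so ABCB6 inhibition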
# PG9 binder conf – binders of anti-gp120 antibody PG9, confirmation, biochemical, TR-FRET; shares compounds with PG9 Ab binder; TR-FRET PG9 antibody binding; inhibition, % at 6.7 µM; 90% of 1,500 active; AID 651571, 2012; in the data active = inhibition above about 9%
# PGV04 Ab binding – binders of control antibody PGV04, counter-screen for PG9 antibody binder project, biochemical, TR-FRET, distinct HIV envelope site; TR-FRET PGV04 antibody-gp120 binding; shares compounds with PG9 Ab binder; AID 651604, 2012; 95% of 1,500 active; inhibition, % at 6.7 µM; in the data active = inhibition above about 9.5%
# A number is an active result; n = inactive; x = not tested or not shown. Shown are actives, neighbours in structure and some others; about 0.89% of the full set was active somewhere.
SMILES,ABCB6 inh MLPCN,Arr AP2 block,iPSC survival up,PG9 Ab binder,ABCB6 inh CP1,others
CCOc1ccccc1OCCC(=O)Nc1ccc2c(c1)OCO2,n,n,n,n,x,Arr-AP2 CP1=n;GST-FITC bead=n
COC(=O)c1ccc(-c2ccc(F)cc2)nc1C,63,n,n,n,n,
Cc1ccc(OCCC(=O)Nc2ccc3c(c2)OCCCO3)cc1,n,n,n,n,x,Arr-AP2 CP1=n;GST-FITC bead=n
Cn1c(=O)[nH]c(=O)c2c1nc(N1CCNCC1)n2Cc1ccccc1Cl,n,n,n,n,x,
CCOC(=O)C1CCCN(C(=O)c2cn(C)c3ccc(S(=O)(=O)N4CCCC4)cc3c2=O)C1 (stereo not given),57.0,n,n,n,n,
CCOC(=O)c1ccccc1NC(=O)CSc1nnc(Cc2cccn2C)n1-c1ccc(F)cc1,65,n,n,n,n,
COc1ccc(CN(Cc2nc3ccccc3c(=O)[nH]2)C(=O)NC2CCCCC2)cc1,n,n,n,n,x,
COC(=O)C1=C(C)N(C)C(=NCc2ccc3c(c2)OCO3)NC1c1cccc(Cl)c1 (stereo not given),x,x,x,n,x,
CN(C)S(=O)(=O)c1ccc(C(=O)NCCC(=O)N2CCCC2)cc1,70.0,n,n,n,n,
CCN1C(=O)/C(=C\N2CCCc3ccccc32)SC1=S,n,n,n,n,x,
Cc1ccc(F)c(S(=O)(=O)NC(=O)C2(C)CCN2C(=O)C2(c3ccc(Cl)cc3)CC2)c1 (stereo not given),n,x,n,n,n,
O=C(Nc1ccc(Br)cc1)c1cccnc1N1CCCCC1,73.0,n,n,n,n,
Cc1ccc(NC(=O)CC2SCCNC2=O)cc1Cl (stereo not given),67,n,n,n,n,
CC/C(=N\NC(N)=O)c1ccc(OC)c(OC)c1,n,n,n,n,x,
COc1ccc(-c2cnc(N)nc2-c2ccc(OC)cc2O)cc1,73,n,n,n,n,
COC(=O)C1=C(C)N(Cc2cccc(C(F)(F)F)c2)C(=NCc2ccc(OC)cc2)NC1c1cccc(F)c1 (stereo not given),x,x,x,n,x,
COC(=O)c1ccc2nc(-c3ccco3)c(Cc3ccsc3)n2c1,x,x,x,n,x,
COc1ccc(/C=C2/C(=O)OCc3cc(OC)c(OC)cc32)cc1,65.0,n,n,n,n,
COc1ccc(CCNC(=O)C2CCCN(C(=O)c3ccc(Cl)cc3)C2)cc1 (stereo not given),73.0,n,n,n,n,
COc1ccc(-c2csc(NC(=S)NC(=O)/C=C/c3ccco3)n2)cc1OC,n,n,n,n,x,
CCOc1ccc(C2/C(=C(\O)c3ccc(OC)c(OC)c3)C(=O)C(=O)N2c2cc(C)on2)cc1OC (stereo not given),n,n,n,n,x,
COc1ccc(NC(=O)Cc2ccc(Cl)cc2)cc1NC(=O)c1ccco1,60.0,n,n,n,n,
COC[C@@H](O)[C@H]1OCc2cc(OC)ccc2[C@@H]1/C=C/c1ccccc1,x,x,x,n,x,
Cc1ccccc1S(=O)(=O)NC(=O)C1(C)CCN1C(=O)C1(c2ccccc2)CC1 (stereo not given),n,x,n,n,n,
COc1cccc(CNC(=O)C2CCC(=O)N(CCc3cccc(F)c3)C2)c1 (stereo not given),n,n,n,n,x,
SMILES,ABCB6 inh MLPCN,Arr AP2 block,iPSC survival up,PG9 Ab binder,ABCB6 inh CP1,others
O=S1(=O)c2ccc(Br)cc2OCCC2CCCCN21 (stereo not given),x,x,x,n,x,
Cc1ccc(-c2nnc(N)s2)cc1,69.0,n,n,n,n,
O=C(Nc1ccccc1)c1ccc(-c2ccc(F)cc2)s1,n,55,n,19,x,Arr-AP2 CP1=n;GST-FITC bead=n;PG9 binder conf=20;PGV04 Ab binding=28
CCc1nc(SCC(=O)N2CCN(C(=O)c3ccco3)CC2)c2c3c(sc2n1)CCCC3,28,n,n,n,n,
Cc1c(C(=O)Nc2ccc(Oc3ccccc3)cc2)sc2nc3n(c(=O)c12)CCC3,n,n,n,n,x,
CCn1c(=O)n(CC)c2cc(N3CCCC3)c(NC(=O)c3ccc(OC)c(Br)c3)cc21,n,n,n,n,x,Arr-AP2 CP1=n;GST-FITC bead=n
O=C(Nc1ccc(-n2nncc2-c2ccco2)cc1)c1cccc(F)c1,58,n,n,n,n,
CCC(=O)c1ccc(OCC(=O)Nc2ccc3c(c2)OCCO3)cc1,n,n,n,n,x,Arr-AP2 CP1=n;GST-FITC bead=n
CCOc1cc(C(=O)Nc2cc3c(cc2N2CCCC2)n(C)c(=O)n3C)cc(OCC)c1OCC,n,n,n,n,x,Arr-AP2 CP1=n;GST-FITC bead=n
O=C(Nc1cccc(Oc2ccccc2)c1)C1Cc2c(-c3ccco3)ccnc2O1 (stereo not given),69,x,n,n,n,
CSc1nsc2nc(=O)c(/C=C3\C(C)=Nc4ccc(C)cc43)c(N)n12,n,n,n,n,x,
O=C(C(=O)N1CCN(C(=O)c2ccccc2C(F)(F)F)CC1)c1cccc(C(F)(F)F)c1,x,x,x,n,x,
Cc1ccccc1Cc1c(C)nc2c(C(=O)NCc3ccco3)cnn2c1C,70,n,n,x,n,
Cc1c(C(=O)Nc2ccc(OC(F)(F)F)cc2)sc2nc3n(c(=O)c12)CCC3,66.0,n,n,n,n,
O=c1[nH]cnc2c1sc(=S)n2-c1ccccc1,65,n,n,n,n,
Cc1ccc(C)c(Cc2c(C)nc3c(C(=O)N4CCOCC4)cnn3c2C)c1,n,n,n,n,n,
Cn1c(=O)n(C)c2cc(N3CCCC3)c(NC(=O)c3cccc(F)c3)cc21,n,n,n,n,x,Arr-AP2 CP1=n;GST-FITC bead=n
O=C(CCc1ccc(S(=O)(=O)N2CCOCC2)cc1)Oc1ccccc1,62.0,n,n,n,n,
CC(C)c1ccc(OCCCN2CCC(C(O)(c3ccccc3)c3ccccc3)CC2)cc1,x,x,x,n,x,
CCC1(CC)Cc2ccccc2-c2nc(NN)[nH]c(=O)c21,n,n,n,n,x,
COCCNC(=S)N(C)[C@H]1C[C@H]2c3[nH]c4c(-c5ccccc5)cccc4c3CCN2C[C@H]1[C@H](C)O,x,x,x,n,x,
Cc1ccc(S(=O)(=O)N(C)[C@H]2C[C@H]3c4[nH]c5cccc(-c6ccccc6)c5c4CCN3C(=O)[C@H]2[C@H](C)O)cc1,x,x,x,n,x,

# Screening results deposited in PubChem BioAssay by several laboratories.
